Reference: ChEMBL document CHEMBL4715822, “Structure-based lead optimization to improve antiviral potency and ADMET properties of phenyl-1H-pyrrole-carboxamide entry inhibitors targeted to HIV-1 gp120” (Eur J Med Chem, 2018)

What was measured:
[1] = system: Human immunodeficiency virus 1; test: Antiviral activity against clinical isolate HIV-1 CMU02 infected in human PBMC cells assessed as reduction in viral transmission to TZM-bl cells pretreated for 1 hr before viral transmission and further incubated for 48 hrs by luciferase based assay; assay type: functional, cell-based; conditions: Human immunodeficiency virus 1, CMU02, PBMC
[2] = Apparent permeability across basolateral to apical side in human Caco2 cells incubated for 2 hrs by LC-MS/MS analysis; assay type: ADME, cell-based, Caco-2; conditions: caco-2, 2 h
Outline: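 Caco-2 monolayers grown three weeks to differentiate; compound in transport buffer pH 7.4 (glucose, 10 mM HEPES, HBSS) added apical (A-B) or basal (B-A) side, with or without 100 μM verapamil; 2 h incubation, both sides sampled. Lucifer yellow 100 μM on A side checks integrity (≤2% transport). Papp = (dQ/dt)/(C0 × A); efflux ratio = Papp(B→A)/Papp(A→B).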

[3] = system: Human immunodeficiency virus 1; test: Antiviral activity against pseudovirus HIV-1 HXB-2 harboring Env A204D mutant infected in human U87.CD4.CXCR4 cells assessed as reduction in viral infection pretreated for 30 mins before viral infection and measured after 3 days by luciferase based assay; assay type: functional, cell-based, M:B_HXB2R
Outline: (§1)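 Pseudoviruses made in HEK293T by co-transfecting an Env-deleted backbone (pSG3Δenv or pNL4-3.Luc.R-.E-) with an HXB-2 Env plasmid carrying single or double substitutions; Env sequences confirmed by sequencing. Virus pretreated 30 min with graded compound, added to U87-CD4-CXCR4 cells (1 × 10⁴/well, plated overnight), incubated 3 days. Cells lysed, luciferase measured, IC50 calculated.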

[4] = system: Human immunodeficiency virus 1; test: Antiviral activity against clinical isolate HIV-1 RU570 infected in human PBMC cells assessed as reduction in viral transmission to TZM-bl cells pretreated for 1 hr before viral transmission and further incubated for 48 hrs by luciferase based assay; assay type: functional, cell-based; conditions: Human immunodeficiency virus 1, RU570, PBMC
[5] = system: Human immunodeficiency virus 1; test: Antiviral activity against clinical isolate HIV-1 92US657 infected in human PBMC cells assessed as reduction in viral transmission to TZM-bl cells pretreated for 1 hr before viral transmission and further incubated for 48 hrs by luciferase based assay; assay type: functional, cell-based; conditions: Human immunodeficiency virus 1, 92US657, PBMC
Outline: (§2)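 PBMC from healthy HIV-negative donors infected with replication-competent virus in the presence of 30 μg/ml DEAE-dextran. On day 4 post-infection, cells washed free of virus and counted. 2 × 10⁴ infected PBMC/well pretreated with escalating compound for 1 h at 37 °C, then co-cultured 48 h with TZM-bl targets (10⁴/well, plated 24 h before). TZM-bl lysed, luciferase read, IC50 calculated.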

[6] = system: Human immunodeficiency virus 1; test: Antiviral activity against pseudovirus HIV-1 HXB-2 harboring Env S375W mutant infected in human U87.CD4.CXCR4 cells assessed as reduction in viral infection pretreated for 30 mins before viral infection and measured after 3 days by luciferase based assay; assay type: functional, cell-based, M:B_HXB2R; outline: as §1
[7] = system: Human immunodeficiency virus 1; test: Antiviral activity against pseudovirus HIV-1 HXB-2 harboring Env M426L mutant infected in human U87.CD4.CXCR4 cells assessed as reduction in viral infection pretreated for 30 mins before viral infection and measured after 3 days by luciferase based assay; assay type: functional, cell-based, M:B_HXB2R; outline: as §1
[8] = system: Human immunodeficiency virus 1; test: Antiviral activity against clinical isolate HIV-1 BCF03 infected in human PBMC cells assessed as reduction in viral transmission to TZM-bl cells pretreated for 1 hr before viral transmission and further incubated for 48 hrs by luciferase based assay; assay type: functional, cell-based; conditions: Human immunodeficiency virus 1, BCF03, PBMC
[9] = system: Human immunodeficiency virus 1; test: Antiviral activity against clinical isolate HIV-1 92US073 infected in human PBMC cells assessed as reduction in viral transmission to TZM-bl cells pretreated for 1 hr before viral transmission and further incubated for 48 hrs by luciferase based assay; assay type: functional, cell-based; conditions: Human immunodeficiency virus 1, 92US073, PBMC; outline: as §2

With COc1cnc(-n2cnc(C)n2)c2[nH]cc(C(=O)C(=O)N3CCN(C(=O)c4ccccc4)CC3)c12 the IC50 [1] was greater than 6000 nM, the Papp [2] was 32 10^-6 cm/s and the IC50 [3] was greater than 1000 nM. The IC50 [4] was 100 nM, the IC50 [5] was 100 nM and the IC50 [6] was greater than 1000 nM. The IC50 [7] was 230 nM, the IC50 [8] was greater than 6000 nM and the IC50 [9] was 100 nM.
